Results published in ChEMBL document CHEMBL3608303, “Discovery of novel potent and selective ligands for 5-HT2A receptor with quinazoline scaffold” (Bioorg Med Chem Lett, 2015).

Legend:
[1] = target: T1, 5-hydroxytryptamine receptor 2A (Homo sapiens, UniProt P28223); test: Displacement of [3H]ketanserin hydrochloride from 5-HT2A receptor (unknown origin) expressed in HEK293 cell membranes incubated for 15 mins by liquid scintillation spectrometry
D(2) dopamine receptor = D(2) dopamine receptor (Homo sapiens, UniProt P14416); test: Displacement of [3H]-spiperone from dopamine D2 receptor (unknown origin) expressed in HEK293 cell membranes incubated for 15 mins by liquid scintillation spectrometry
Sequence of D(2) dopamine receptor (P14416 whole entry): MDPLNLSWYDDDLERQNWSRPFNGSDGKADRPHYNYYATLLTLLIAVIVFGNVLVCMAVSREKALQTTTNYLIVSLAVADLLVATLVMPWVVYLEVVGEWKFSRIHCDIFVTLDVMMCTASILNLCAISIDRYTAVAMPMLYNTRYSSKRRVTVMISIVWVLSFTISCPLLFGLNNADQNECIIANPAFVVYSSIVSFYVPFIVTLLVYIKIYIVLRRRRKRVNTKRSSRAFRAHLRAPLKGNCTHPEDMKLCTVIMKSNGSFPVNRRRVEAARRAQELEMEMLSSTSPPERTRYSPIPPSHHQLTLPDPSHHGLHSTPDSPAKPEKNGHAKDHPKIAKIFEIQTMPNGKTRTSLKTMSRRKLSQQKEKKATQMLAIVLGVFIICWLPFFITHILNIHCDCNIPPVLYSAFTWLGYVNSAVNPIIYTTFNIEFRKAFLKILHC

D(3) dopamine receptor = D(3) dopamine receptor (Homo sapiens, UniProt P35462); test: Displacement of [3H]-spiperone from dopamine D3 receptor (unknown origin) expressed in HEK293 cell membranes incubated for 15 mins by liquid scintillation spectrometry; parameters: concentration or dose not given beside the values
Sequence of D(3) dopamine receptor (P35462 whole entry): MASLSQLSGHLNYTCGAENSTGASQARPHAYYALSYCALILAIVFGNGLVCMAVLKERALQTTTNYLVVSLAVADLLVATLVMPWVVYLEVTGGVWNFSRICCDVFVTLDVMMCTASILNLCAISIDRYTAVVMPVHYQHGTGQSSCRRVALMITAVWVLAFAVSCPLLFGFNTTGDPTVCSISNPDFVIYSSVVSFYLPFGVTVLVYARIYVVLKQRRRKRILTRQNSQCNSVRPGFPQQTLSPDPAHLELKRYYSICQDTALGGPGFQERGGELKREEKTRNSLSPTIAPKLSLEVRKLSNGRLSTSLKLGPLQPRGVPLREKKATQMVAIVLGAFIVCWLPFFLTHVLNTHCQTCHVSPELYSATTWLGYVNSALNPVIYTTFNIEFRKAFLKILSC

D(1A) dopamine receptor [2] = target: T2, D(1A) dopamine receptor (Homo sapiens, UniProt P21728); details: hek293
T2 sequence (P21728 whole entry): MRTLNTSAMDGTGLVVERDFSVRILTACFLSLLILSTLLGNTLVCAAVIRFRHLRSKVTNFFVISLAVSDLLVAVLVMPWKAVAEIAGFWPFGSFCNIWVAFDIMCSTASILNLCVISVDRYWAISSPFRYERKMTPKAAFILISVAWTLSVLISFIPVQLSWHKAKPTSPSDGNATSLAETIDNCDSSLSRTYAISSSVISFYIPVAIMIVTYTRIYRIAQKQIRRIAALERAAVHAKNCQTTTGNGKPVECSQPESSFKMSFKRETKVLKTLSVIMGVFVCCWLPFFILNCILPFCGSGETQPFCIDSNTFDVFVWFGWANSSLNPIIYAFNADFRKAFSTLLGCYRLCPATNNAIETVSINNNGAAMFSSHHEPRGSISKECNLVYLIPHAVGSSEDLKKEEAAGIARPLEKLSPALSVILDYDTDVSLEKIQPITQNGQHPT

[3] = target: T1, 5-hydroxytryptamine receptor 2A; test: Displacement of [3H]ketanserin hydrochloride from 5-HT2A receptor (unknown origin) expressed in HEK293 cell membranes incubated for 15 mins by liquid scintillation spectrometry relative to control; parameters: concentration or dose not given beside the values
Method in brief: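 [3H]-Ketanserin displacement at 5-HT2A, first run as percent displacement of radioligand by a 10 μM test concentration.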

[4] = target: T3, 5-hydroxytryptamine receptor 1A (Homo sapiens, UniProt P08908); test: (§1) Displacement of [3H]-8-OH-DPAT from 5-HT1A receptor (unknown origin) expressed in HEK293 cell membranes incubated for 15 mins by liquid scintillation spectrometry
T3 sequence (P08908 whole entry): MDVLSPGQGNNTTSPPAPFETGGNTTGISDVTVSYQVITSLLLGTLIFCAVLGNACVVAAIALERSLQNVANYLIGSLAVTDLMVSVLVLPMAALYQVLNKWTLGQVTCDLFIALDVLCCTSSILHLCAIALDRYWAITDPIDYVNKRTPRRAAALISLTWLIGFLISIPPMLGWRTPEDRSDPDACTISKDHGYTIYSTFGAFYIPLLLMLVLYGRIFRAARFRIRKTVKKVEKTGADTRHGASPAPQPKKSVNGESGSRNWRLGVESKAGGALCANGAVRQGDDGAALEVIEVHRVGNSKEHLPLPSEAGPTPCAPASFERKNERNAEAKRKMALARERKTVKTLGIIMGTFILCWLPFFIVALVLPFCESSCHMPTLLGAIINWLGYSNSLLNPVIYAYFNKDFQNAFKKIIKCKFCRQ

[5] = target: T1, 5-hydroxytryptamine receptor 2A; assay type: functional, cell-based, HEK293
[6] = target: T1, 5-hydroxytryptamine receptor 2A; test: Agonist activity at 5-HT2A receptor (unknown origin) expressed in HEK293 cell membranes assessed as induction of [35S]-GTPgammaS binding incubated for 30 mins by liquid scintillation counting method; assay type: functional
D(1A) dopamine receptor [7] = target: T2, D(1A) dopamine receptor; test: Displacement of [3H]-SCH-23390 from dopamine D1 receptor (unknown origin) expressed in HEK293 cell membranes incubated for 15 mins by liquid scintillation spectrometry
[8] = target: T4, 5-hydroxytryptamine receptor 1A (Homo sapiens) (UniProt P08908); test: as §1; parameters: concentration or dose not given beside the values
T4 sequence (whole entry): T3 sequence (P08908 whole entry)

T1 sequence (P28223 whole entry): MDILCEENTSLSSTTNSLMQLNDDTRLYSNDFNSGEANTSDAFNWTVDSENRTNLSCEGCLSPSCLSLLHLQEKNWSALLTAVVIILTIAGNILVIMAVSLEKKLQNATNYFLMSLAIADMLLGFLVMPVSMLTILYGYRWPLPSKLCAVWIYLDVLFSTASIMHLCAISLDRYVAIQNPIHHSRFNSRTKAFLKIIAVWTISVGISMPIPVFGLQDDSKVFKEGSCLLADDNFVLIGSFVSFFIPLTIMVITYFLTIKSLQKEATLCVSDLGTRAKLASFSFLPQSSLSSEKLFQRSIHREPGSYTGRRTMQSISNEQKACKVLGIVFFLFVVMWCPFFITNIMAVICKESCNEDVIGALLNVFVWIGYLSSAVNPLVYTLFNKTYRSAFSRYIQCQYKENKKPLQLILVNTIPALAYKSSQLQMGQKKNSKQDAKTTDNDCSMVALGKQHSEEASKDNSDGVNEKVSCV

SMILES | Ki [1] [nM] | Ki (D(2) dopamine receptor) | inhibition (D(3) dopamine receptor) [%] | Ki (D(1A) dopamine receptor [2]) | inhibition [3] [%] | Ki [4] | IC50 [5] [nM] | EC50 [6] | inhibition (D(1A) dopamine receptor [7]) [%] | inhibition (D(2) dopamine receptor) [%] | inhibition [8] [%] | Ki (D(3) dopamine receptor; read-out: Ki) [nM] | Ki (D(3) dopamine receptor; hek293)
Fc1ccc(Nc2nc(N3CCOCC3)nc3ccccc23)cc1 | 235 | Not Active | -0.57 | Not Active | > 90 | Not Active |  |  |  |  |  |  | 
OCCN1CCN(c2nc(Nc3ccc(F)cc3)c3ccccc3n2)CC1 | 120 | Not Active | 49.3 | Not Active |  | Not Active | 21300 | Not Active |  |  |  |  | 
COc1ccccc1Nc1nc(N2CCNCC2)nc2ccccc12 | 45.8 | Not Active |  | Not Active | > 90 | Not Active |  | Not Active |  |  |  |  | 
Fc1ccccc1Nc1nc(N2CCNCC2)nc2ccccc12 | 70 | Not Active | 22.5 | Not Active | > 90 | Not Active |  | Not Active |  |  |  |  | 
CC(C)c1ccc(Nc2nc(N3CCNCC3)nc3ccccc23)cc1 | 42.1 |  | 22.5 |  | > 90 |  |  |  | 94.8 | 14 | 84.3 |  | 
OCCN1CCN(c2nc(Nc3cccc(O)c3)c3ccccc3n2)CC1 | 83.4 | Not Active | 11.7 | Not Active | > 90 | Not Active | 9120 | Not Active |  |  |  |  | 
OCCN1CCN(c2nc(Nc3ccc(I)cc3)c3ccccc3n2)CC1 | 383 |  |  |  | > 90 |  |  |  |  |  |  |  | 
OCCN1CCN(c2nc(Nc3ccccc3F)c3ccccc3n2)CC1 | 65.8 | Not Active | 10.1 | Not Active | > 90 | Not Active | 1370 | Not Active |  |  |  |  | 
OCCN1CCN(c2nc(NCc3ccccc3)c3ccccc3n2)CC1 | 520 | Not Active |  | Not Active | > 90 | Not Active |  |  |  |  |  | 1440 | 
OCCN1CCN(c2nc(Nc3ccc(Br)cc3)c3ccccc3n2)CC1 | 92 | Not Active |  | Not Active |  | Not Active | 27700 | Not Active |  |  |  | 571 | 
Cc1ccc(Nc2nc(N3CCN(CCO)CC3)nc3ccccc23)c(C)c1 | 268 | Not Active | 39 | Not Active | > 90 |  |  |  |  |  | 81.2 |  | 
OCCN1CCN(c2nc(Nc3ccc(Cl)cc3)c3ccccc3n2)CC1 | 109 |  | 75.6 |  |  |  | 7430 | Not Active | 80.5 | 53 | 53.8 |  | 
Clc1ccc(Nc2nc(N3CCNCC3)nc3ccccc23)cc1 | 14 |  | 78.8 |  |  |  | 1660 | Not Active | 83.9 | 71.4 | 88.6 |  | 
COc1ccc(Nc2nc(N3CCN(CCO)CC3)nc3ccccc23)c(OC)c1 | 594 | Not Active |  | Not Active | > 90 | Not Active |  |  |  |  |  |  | Not Active
CC(C)(C)[C@@]1(O)CCN2C[C@@H]3c4ccccc4CCc4cccc(c43)[C@H]2C1 |  |  |  |  | > 90 |  |  |  |  |  |  |  | 
CC(C)c1ccc(Nc2nc(Nc3ccc(C(C)C)cc3)c3ccccc3n2)cc1 |  | Not Active |  | Not Active | 5.91 | Not Active |  |  |  |  |  |  | Not Active
Clc1ccc(Nc2nc(N3CCOCC3)nc3ccccc23)cc1 |  |  |  |  | 45.3 |  |  |  | -9.36 |  | 16.7 |  | 
COc1ccccc1Nc1nc(N2CCN(CCO)CC2)nc2ccccc12 | 146 | Not Active | 0.9 | Not Active | > 90 |  |  |  |  |  | 52 |  | 
COc1ccc(Nc2nc(N3CCN(CCO)CC3)nc3ccccc23)cc1 | 1360 |  |  |  | > 90 |  |  |  |  |  |  |  | 
CC(C)c1ccc(Nc2nc(N(C)C)nc3ccccc23)cc1 |  | Not Active |  | Not Active | 75.1 | Not Active |  |  |  |  |  |  | Not Active
Ic1ccc(Nc2nc(N3CCNCC3)nc3ccccc23)cc1 | 496 | Not Active |  | Not Active | > 90 |  |  |  |  |  | 56.6 |  | Not Active
Fc1ccccc1Nc1nc(N2CCOCC2)nc2ccccc12 | 184 | Not Active |  | Not Active | > 90 | Not Active |  |  |  |  |  |  | 
CC(C)c1ccc(Nc2nc(N3CCN(CCO)CC3)nc3ccccc23)cc1 | 149 | Not Active |  | Not Active | > 90 |  |  |  |  |  | 42.3 | 1140 | 
